Experimental data: ChEMBL document CHEMBL1240328, “Selective compounds define Hsp90 as a major inhibitor of apoptosis in small-cell lung cancer” (Nat Chem Biol, 2007)
Each block holds one compound with its values, some of them ahead of it. Active and inactive are the calls of the source.

What was measured:
[1] = system: SK-BR-3; experiment: Inhibition of HSP70-mediated antiapoptotic activity in human SKBR3 cells assessed as induction of PARP cleavage after 24 hrs by Western blot analysis; format: cell-based
Summary of the method: (§1)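 SKBr3 cells were treated for 24 h. Lysates were probed by western blot for caspase-3 and PARP cleavage. Apaf-1 complexes were pulled down with Apaf-1 antibody (with control IgG) and immunoblotted.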

[2] = system: SK-BR-3; experiment: Inhibition of HSP70-mediated antiapoptotic activity in human SKBR3 cells assessed as induction of cell growth arrest after 72 hrs by propidium iodide staining-based flow cytometry
[3] = biological target: Heat shock protein HSP 90-beta (Homo sapiens) (UniProt P08238); experiment: Inhibition of HSP90-mediated antiapoptotic activity in human NCI-H526 cells assessed as reduction in BAD phosphorylation at 50 uM after 24 hrs by Western blot analysis; format: cell-based
[4] = system: NCI-H526; experiment: Inhibition of HSP70-mediated antiapoptotic activity in human NCI-H526 cells assessed as release of Apaf-1 from chaperon complex after 24 hrs by Western blot analysis; format: cell-based
Summary of the method: (§2)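 NCI-H526 cells were treated for 24 h. PARP and caspase-3 cleavage were read by western blot of lysates in Tris/NaCl/NP-40 buffer. Apaf-1 complexes were immunoprecipitated with Apaf-1 antibody, using control IgG, then blotted.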

[5] = biological target: Heat shock protein HSP 90-beta (Homo sapiens) (UniProt P08238); experiment: Inhibition of HSP90-mediated antiapoptotic activity in human MCF7 cells assessed as induction of caspase-3 cleavage at 50 uM after 24 hrs by Western blot analysis; format: cell-based
[6] = biological target: Heat shock protein HSP 90-beta (Homo sapiens) (UniProt P08238); experiment: Inhibition of HSP90-mediated antiapoptotic activity in human MCF7 cells assessed as induction of caspase-9 cleavage at 50 uM after 24 hrs by Western blot analysis; format: cell-based
[7] = system: SK-BR-3; experiment: Inhibition of HSP70-mediated antiapoptotic activity in human SKBR3 cells assessed as induction of caspase-3 cleavage after 24 hrs by Western blot analysis; format: cell-based; summary of the method: as §1
[8] = biological target: Heat shock protein HSP 90-beta (Homo sapiens) (UniProt P08238); experiment: Inhibition of HSP90-mediated antiapoptotic activity in human MCF7 cells assessed as induction of cell growth arrest at 50 uM after 24 hrs by propidium iodide staining-based flow cytometry
[9] = system: NCI-H526; experiment: Inhibition of HSP70-mediated antiapoptotic activity in human NCI-H526 cells assessed as induction of caspase-3 cleavage after 24 hrs by Western blot analysis; format: cell-based; summary of the method: as §2
[10] = biological target: Heat shock protein HSP 90-beta (Homo sapiens) (UniProt P08238); experiment: Inhibition of HSP90-mediated antiapoptotic activity in human NCI-H526 cells assessed as induction of Akt degradation at 50 uM after 24 hrs by Western blot analysis; format: cell-based
[11] = biological target: Heat shock protein HSP 90-beta (Homo sapiens) (UniProt P08238); experiment: Inhibition of HSP90-mediated antiapoptotic activity in human SKBR3 cells assessed as induction of PARP cleavage at 50 uM after 24 hrs by Western blot analysis; format: cell-based; details: SK-BR-3
Summary of the method: (§3)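 SKBr3 cells at 60–70% confluence were exposed to drug or DMSO vehicle. Lysis was in 50 mM Tris pH 7.4, 150 mM NaCl, 1% NP-40, with protein measured by BCA. Lysates of 20–100 µg were run on SDS-PAGE, blotted to nitrocellulose, probed with primary antibodies and detected with a peroxidase-conjugated secondary (1:5,000). Loading was checked with β-actin or PI(3)K p85.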

[12] = biological target: Heat shock protein HSP 90-beta (Homo sapiens) (UniProt P08238); experiment: Inhibition of HSP90-mediated antiapoptotic activity in human SKBR3 cells assessed as induction of caspase-3 cleavage at 400 uM after 24 hrs by Western blot analysis; format: cell-based; details: SK-BR-3; summary of the method: as §3
[13] = system: SK-BR-3; experiment: Inhibition of HSP70-mediated antiapoptotic activity in human SKBR3 cells assessed as increase in caspase-3 activity after 24 hrs by Western blot analysis; format: cell-based
[14] = biological target: Heat shock protein HSP 90-beta (Homo sapiens) (UniProt P08238); experiment: Inhibition of HSP90-mediated antiapoptotic activity in human SKBR3 cells assessed as induction of cell growth arrest at 50 uM after 24 hrs by propidium iodide staining-based flow cytometry; details: SK-BR-3
[15] = biological target: Heat shock protein HSP 90-beta (Homo sapiens) (UniProt P08238); experiment: Inhibition of HSP90-mediated antiapoptotic activity in human MCF7 cells assessed as induction of PARP cleavage at 50 uM after 24 hrs by Western blot analysis; format: cell-based
[16] = system: SK-BR-3; experiment: Inhibition of HSP70-mediated antiapoptotic activity in human SKBR3 cells assessed as release of Apaf-1 from chaperon complex after 24 hrs by Western blot analysis; format: cell-based; summary of the method: as §1
[17] = system: NCI-H526; experiment: Inhibition of HSP70-mediated antiapoptotic activity in human NCI-H526 cells assessed as induction of PARP cleavage after 24 hrs by Western blot analysis; format: cell-based; summary of the method: as §2
[18] = biological target: Heat shock protein HSP 90-beta (Homo sapiens) (UniProt P08238); experiment: Inhibition of HSP90-mediated antiapoptotic activity in human NCI-H187 cells assessed as increase in apoptotic cell population at 0.2 to 1 uM after 72 hrs by FACS analysis relative to control; format: cell-based
[19] = biological target: Heat shock protein HSP 90-beta (Homo sapiens) (UniProt P08238); experiment: Inhibition of HSP90-mediated antiapoptotic activity in human NCI-N417 cells assessed as increase in apoptotic cell population at 0.2 to 1 uM after 96 hrs by FACS analysis relative to control; format: cell-based
[20] = biological target: Heat shock protein HSP 90-beta (Homo sapiens) (UniProt P08238); experiment: Binding affinity to HSP90 in human NCI-N417 cells after 24 hrs by fluorescence polarization assay; format: cell-based; details: NCI-H417
[21] = biological target: Heat shock protein HSP 90-beta (Homo sapiens) (UniProt P08238); experiment: Inhibition of HSP90 in chemo-resistant human H69AR cells at 100 uM after 24 hrs by fluorescence polarization assay; format: cell-based
Summary of the method: (§4)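 Competitive fluorescence polarization in lysates of H69AR, SKI-AC3 and WBA cells, prepared in HFB buffer pH 7.3 and normalized to Hsp90. Tracer was 3 nM Cy3B-geldanamycin, with incubation for 24 h at 4 °C. EC50 was defined as 50% tracer displacement.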

[22] = biological target: Heat shock protein HSP 90-beta (Homo sapiens) (UniProt P08238); experiment: Inhibition of HSP90-mediated proliferation of human NCI-H69 cells at 1 to 3 uM after 72 to 96 hrs by sulforhodamine B assay; format: cell-based
[23] = biological target: Heat shock protein HSP 90-beta (Homo sapiens) (UniProt P08238); experiment: Binding affinity to HSP90 in human NCI-H187 cells after 24 hrs by fluorescence polarization assay
[24] = biological target: Heat shock protein HSP 90-beta (Homo sapiens) (UniProt P08238); experiment: Inhibition of HSP90-mediated antiapoptotic activity in human NCI-H510 cells assessed as increase in apoptotic cell population at 0.2 to 1 uM after 96 hrs by FACS analysis relative to control; format: cell-based
[25] = biological target: Heat shock protein HSP 90-beta (Homo sapiens) (UniProt P08238); experiment: Inhibition of HSP90-mediated proliferation of human NCI-H146 cells at 1 to 3 uM after 72 to 96 hrs by sulforhodamine B assay; format: cell-based
[26] = biological target: Heat shock protein HSP 90-beta (Homo sapiens) (UniProt P08238); experiment: Inhibition of HSP90-mediated antiapoptotic activity in human WBA cells assessed as induction of cell growth arrest at 10 after 96 hrs by propidium iodide staining-based flow cytometry
[27] = biological target: Heat shock protein HSP 90-beta (Homo sapiens) (UniProt P08238); experiment: Inhibition of HSP90-mediated proliferation of human NCI-H209 cells at 1 to 3 uM after 72 to 96 hrs by sulforhodamine B assay; format: cell-based
[28] = biological target: Heat shock protein HSP 90-beta (Homo sapiens) (UniProt P08238); experiment: Inhibition of HSP90-mediated antiapoptotic activity in human SKI-AC3 cells assessed as induction of cell growth arrest at 10 after 96 hrs by propidium iodide staining-based flow cytometry
[29] = biological target: Heat shock protein HSP 90-beta (Homo sapiens) (UniProt P08238); experiment: Binding affinity to HSP90 in human NCI-H510 cells after 24 hrs by fluorescence polarization assay; format: cell-based
[30] = biological target: Heat shock protein HSP 90-beta (Homo sapiens) (UniProt P08238); experiment: Inhibition of HSP90-mediated proliferation of human NCI-N417 cells at 1 to 3 uM after 72 to 96 hrs by sulforhodamine B assay; format: cell-based; details: NCI-H417
[31] = biological target: Heat shock protein HSP 90-beta (Homo sapiens) (UniProt P08238); experiment: Inhibition of HSP90-mediated antiapoptotic activity in human NCI-H146 cells assessed as increase in apoptotic cell population at 0.2 to 1 uM after 96 hrs by FACS analysis relative to control; format: cell-based
[32] = biological target: Heat shock protein HSP 90-beta (Homo sapiens) (UniProt P08238); experiment: Binding affinity to HSP90 in human NCI-H526 cells after 24 hrs by fluorescence polarization assay; format: cell-based
[33] = biological target: Heat shock protein HSP 90-beta (Homo sapiens) (UniProt P08238); experiment: Binding affinity to HSP90 in human NCI-H69 cells after 24 hrs by fluorescence polarization assay
[34] = biological target: Heat shock protein HSP 90-beta (Homo sapiens) (UniProt P08238); experiment: Inhibition of HSP90 in chemo-resistant human WBA cells at 100 uM after 24 hrs by fluorescence polarization assay; format: cell-based; summary of the method: as §4
[35] = biological target: Heat shock protein HSP 90-beta (Homo sapiens) (UniProt P08238); experiment: Binding affinity to HSP90 in human NCI-H209 cells after 24 hrs by fluorescence polarization assay; format: cell-based
[36] = biological target: Heat shock protein HSP 90-beta (Homo sapiens) (UniProt P08238); experiment: Inhibition of HSP90-mediated proliferation of human SKBR3cells after 72 hrs by sulforhodamine B assay
[37] = biological target: Heat shock protein HSP 90-beta (Homo sapiens) (UniProt P08238); experiment: Inhibition of HSP90-mediated antiapoptotic activity in human H69AR cells assessed as induction of cell growth arrest at 10 after 96 hrs by propidium iodide staining-based flow cytometry
[38] = biological target: Heat shock protein HSP 90-beta (Homo sapiens) (UniProt P08238); experiment: Inhibition of HSP90-mediated antiapoptotic activity in human NCI-H209 cells assessed as increase in apoptotic cell population at 0.2 to 1 uM after 96 hrs by FACS analysis relative to control; format: cell-based
[39] = biological target: Heat shock protein HSP 90-beta (Homo sapiens) (UniProt P08238); experiment: Inhibition of HSP90-mediated antiapoptotic activity in human NCI-H69 cells assessed as increase in apoptotic cell population at 0.2 to 1 uM after 72 hrs by FACS analysis relative to control; format: cell-based
[40] = biological target: Heat shock protein HSP 90-beta (Homo sapiens) (UniProt P08238); experiment: Inhibition of HSP90-mediated proliferation of human NCI-H187 cells at 1 to 3 uM after 72 to 96 hrs by sulforhodamine B assay; format: cell-based
[41] = biological target: Heat shock protein HSP 90-beta (Homo sapiens) (UniProt P08238); experiment: Inhibition of HSP90 in chemo-resistant human SKI-AC3 cells at 100 uM after 24 hrs by fluorescence polarization assay; format: cell-based; summary of the method: as §4
[42] = biological target: Heat shock protein HSP 90-beta (Homo sapiens) (UniProt P08238); experiment: Binding affinity to HSP90 in human NCI-H146 cells after 24 hrs by fluorescence polarization assay; format: cell-based
[43] = biological target: Heat shock protein HSP 90-beta (Homo sapiens) (UniProt P08238); experiment: Inhibition of HSP90-mediated proliferation of human NCI-H526 cells at 1 to 3 uM after 72 to 96 hrs by sulforhodamine B assay; format: cell-based
[44] = biological target: Heat shock protein HSP 90-beta (Homo sapiens) (UniProt P08238); experiment: Inhibition of HSP90-mediated antiapoptotic activity in human NCI-H526 cells assessed as increase in apoptotic cell population at 0.2 to 1 uM after 72 hrs by FACS analysis relative to control; format: cell-based
[45] = biological target: Heat shock protein HSP 90-beta (Homo sapiens) (UniProt P08238); experiment: Binding affinity to HSP90 in human SKBR3 cells after 24 hrs by fluorescence polarization assay; details: SK-BR-3
[46] = biological target: Heat shock protein HSP 90-beta (Homo sapiens) (UniProt P08238); experiment: Inhibition of HSP90-mediated proliferation of human NCI-H510 cells at 1 to 3 uM after 72 to 96 hrs by sulforhodamine B assay; format: cell-based

Sequence of Heat shock protein HSP 90-beta (Homo sapiens) (P08238 whole entry): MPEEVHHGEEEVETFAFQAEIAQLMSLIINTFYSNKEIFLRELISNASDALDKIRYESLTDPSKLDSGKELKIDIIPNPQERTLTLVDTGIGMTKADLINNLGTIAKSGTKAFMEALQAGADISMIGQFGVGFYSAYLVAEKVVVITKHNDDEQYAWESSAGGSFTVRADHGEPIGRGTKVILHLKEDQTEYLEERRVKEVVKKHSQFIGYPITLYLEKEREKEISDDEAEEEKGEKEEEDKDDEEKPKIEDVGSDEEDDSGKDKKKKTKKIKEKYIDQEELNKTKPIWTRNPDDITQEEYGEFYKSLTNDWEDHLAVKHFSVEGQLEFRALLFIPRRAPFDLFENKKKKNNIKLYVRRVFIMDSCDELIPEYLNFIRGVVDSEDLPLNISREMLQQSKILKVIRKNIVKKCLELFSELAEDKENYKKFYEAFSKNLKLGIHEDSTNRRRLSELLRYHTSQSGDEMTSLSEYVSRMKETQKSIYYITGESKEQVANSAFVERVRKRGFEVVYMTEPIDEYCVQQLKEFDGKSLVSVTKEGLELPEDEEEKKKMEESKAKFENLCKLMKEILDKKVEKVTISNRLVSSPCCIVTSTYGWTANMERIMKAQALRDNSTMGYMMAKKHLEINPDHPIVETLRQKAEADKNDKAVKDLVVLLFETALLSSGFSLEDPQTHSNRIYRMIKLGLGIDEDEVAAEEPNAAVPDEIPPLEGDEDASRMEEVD

- inhibition [3]: Active
- Activity [5]: Active
- Activity [6]: Active
- Activity [8]: Active
- Activity [10]: Active
- Activity [11]: Active
- Activity [12]: Active
- Activity [14]: Active
- Activity [15]: Active
Compound: CCCCCCN(C(=O)CCCCCN1C(=O)NC(c2ccc(-c3ccccc3)cc2)C(C(=O)OCc2ccccc2)=C1C)C(C(=O)NCCCC)c1ccc(OCC(=O)OC)c(C(=O)OC)c1 (stereo not drawn)
- inhibition [1]: Active
- inhibition [2]: Active
- inhibition [4]: inactive
- inhibition [7]: Active
- inhibition [9]: inactive
- inhibition [13]: Active
- inhibition [16]: inactive
- inhibition [17]: inactive

- fold change (FC) [18]: 2
- fold change (FC) [19]: 2
- Activity [20]: Active
- inhibition [21]: Active
- inhibition [22]: 50%
- Activity [23]: Active
- fold change (FC) [24]: 2
- inhibition [25]: 50%
- Activity [26]: Active
- inhibition [27]: 50%
- Activity [28]: Active
- Activity [29]: Active
- inhibition [30]: 50%
- fold change (FC) [31]: 2
- Activity [32]: Active
- Activity [33]: Active
- inhibition [34]: Active
- Activity [35]: Active
- inhibition [36]: Active
- Activity [37]: Active
- fold change (FC) [38]: 2
- fold change (FC) [39]: 2
- inhibition [40]: 50%
- inhibition [41]: Active
- Activity [42]: Active
- inhibition [43]: 50%
- fold change (FC) [44]: 2
- Activity [45]: Active
- inhibition [46]: 50%
Compound: C#CCCCn1c(Sc2cc3c(cc2Br)OCO3)nc2c(N)ncnc21

- inhibition [36]: Active
- Activity [45]: Active
Compound: CC(C)NCCCn1c(Cc2cc3c(cc2I)OCO3)nc2c(N)nc(F)nc21
